# Hits are enriched below; roughly 1.4% of the tested compounds scored in any of these assays.
# HTR5A ag ctr – counter-screen for OPRM1-OPRD1 agonists: human HTR5A agonism | HTR5A agonist assay, luminescence, cell-based | 340,000 tested, 0.61% active | activation, % at 9.3 µM | AID 504692; in the data active = activation mostly above about 9.5%, no sharp cut-off; inactive = mostly below about 7.6%;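 also: 0% = cells with vehicle only and 100% = reference agonist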
# OPRM1-OPRD1 inv – mu-delta opioid heterodimer inverse agonism; AID 504357; 340,000 tested, 0.21% active; P35372+P41143; cell-based MOR-DOR heterodimer luminescence; inhibition, % at 9.3 µM; in the data active = inhibition above about 22%, passing the limit was not always enough;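 also: 0% = cells with DMSO and 100% = wells without cells with DMSO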
# Target sequence (P35372 whole entry, looked up): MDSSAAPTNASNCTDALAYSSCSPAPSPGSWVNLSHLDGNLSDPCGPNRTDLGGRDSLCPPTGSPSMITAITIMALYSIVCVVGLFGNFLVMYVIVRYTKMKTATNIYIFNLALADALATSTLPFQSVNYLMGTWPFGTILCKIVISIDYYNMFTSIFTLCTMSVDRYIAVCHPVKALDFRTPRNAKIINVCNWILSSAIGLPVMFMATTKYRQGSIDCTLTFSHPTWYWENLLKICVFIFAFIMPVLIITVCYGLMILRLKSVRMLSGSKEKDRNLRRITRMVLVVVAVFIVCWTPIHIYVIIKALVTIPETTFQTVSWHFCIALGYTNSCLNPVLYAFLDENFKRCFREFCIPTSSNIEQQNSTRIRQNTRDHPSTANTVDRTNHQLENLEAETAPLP
# Target sequence (P41143 whole entry, looked up): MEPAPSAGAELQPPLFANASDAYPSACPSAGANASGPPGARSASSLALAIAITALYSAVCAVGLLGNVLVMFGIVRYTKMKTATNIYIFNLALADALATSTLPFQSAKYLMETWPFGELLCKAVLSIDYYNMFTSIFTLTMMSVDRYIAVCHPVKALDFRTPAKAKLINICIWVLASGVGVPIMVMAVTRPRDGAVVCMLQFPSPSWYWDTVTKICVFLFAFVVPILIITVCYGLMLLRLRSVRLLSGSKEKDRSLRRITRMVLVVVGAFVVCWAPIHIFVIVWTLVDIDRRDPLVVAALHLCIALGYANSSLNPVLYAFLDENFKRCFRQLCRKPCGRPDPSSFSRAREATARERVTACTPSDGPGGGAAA
# MOR-DOR ag – OPRM1-OPRD1 heterodimerization agonism; AID 504326; 340,000 tested, 0.3% active; activation, % at 9.3 µM; cells, luminescence; in the data active = activation above about 18%;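 also: 0% = vehicle-treated cells and 100% = reference agonist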
# Arrestin-AP2 inh – inhibitors of human beta-arrestin and AP2 interaction; AID 504490; 340,000 tested, 0.31% active; FITC-arrestin peptide / GST-AP2 beads, flow cytometry; AP2 beta2 appendage carries R879A mutation; inhibition, % at 10 µM;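 active = inhibition above a set limit, near 3 SD of compounds lacking own fluorescence, cut at about 54% in these data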;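 also: plate controls were DMSO wells for no effect and 5 µM unlabelled arrestin peptide for full effect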
#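 Measured by: flow cytometry, FL1 (488/535 nm); Material: AP2 appendage R879A on GSH beads; Evaluation: percent response; Timing: pre-incubation 12 min, peptide binding 1 h, room temperature; Also added: 50 nM FITC-arrestin peptide; Medium: PBS with 0.05% Tween 20 and 0.1% BSA.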
# HTR5A inv ag – inverse agonist of human HTR5A in OPRM1-OPRD1 counter-screen; P47898; HTR5A cell line, luminescence, inverse agonism; inhibition, % at 9.3 µM; 340,000 tested, 0.083% active; AID 504634; in the data active = inhibition mostly above about 23%, no sharp cut-off; inactive = mostly below about 18%;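 also: 0% = cells with DMSO and 100% = no-cell wells with DMSO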
# DAGLB inhibitor – diacylglycerol lipase beta (human) inhibition; 340,000 tested, 0.059% active; inhibition, % at 5.17 µM; HEK293T DAGLB membrane lysate, EnzChek fluorogenic substrate; Q8NCG7; in the data active = inhibition above about 34%;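 also: 0% = enzyme with vehicle and 100% = wells lacking enzyme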
# Arr AP2 CP1 – blocks beta-arrestin peptide binding to human AP2 | shares compounds with Arrestin-AP2 inh | GST-AP2 beads, FITC arrestin peptide binding, flow cytometry; GST-fused beta2-adaptin appendage, R879A mutant | inhibition, % at 10 µM | 1,300 tested, 2% active;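 active = inhibition above a set limit, roughly 3 SD of non-fluorescent compound noise, cut at about 38% in these data; inactive = inhibition at or below that limit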;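 also: loss of bead fluorescence from 50 nM FITC arrestin peptide bound to appendage; 0% = negative control wells and 100% = excess unlabelled arrestin peptide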
# GST GSH counter – counter-screen for beta-arrestin AP2 inhibitors: GST-GSH bead binding; shares compounds with Arrestin-AP2 inh; GST-fluorescein binding to GSH beads, fluorescence; inhibition, % at 10 µM; 1,300 tested, 2% active; AID 588338;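 active = inhibition above 50%, about 3 SD of the inhibition seen with non-fluorescent compounds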;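 also: fluorescein maleimide labelled GST captured on 4 micron glutathione beads; higher means more loss of bead fluorescence from quenching or blocked binding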
# * marks the source's active call; other numbers are inactive results; / = not tested or not shown.
SMILES,HTR5A ag ctr,OPRM1-OPRD1 inv,MOR-DOR ag,Arrestin-AP2 inh,HTR5A inv ag,DAGLB inhibitor,Arr AP2 CP1,GST GSH counter
CC(C)c1ccc2[nH]c(O)c(N=NC(=O)c3cccc(S(=O)(=O)Nc4ccccc4Cl)c3)c2c1,-2,-4,1,100*,7,0,-4,-5
CCc1ccc(CN(C)C(=O)c2cc(S(=O)(=O)N3CCOCC3)ccc2N2CCCC2)cc1,-3,6,-1,-4,3,-2,-15,-4
COc1ccc(NC(=S)N(CCCN2CCCC(C)C2)Cc2cccs2)cc1 (stereo unspecified),3,13,-3,54*,-7,0,5,-7
Cc1cnc(NC(=O)Nc2ccccc2)c(C)n1,-3,3,-1,-3,9,-1,-14,-2
Cc1ccc(SCC(=O)NNC(=O)CCS(=O)(=O)c2ccc(C)cc2)cc1,0,5,-1,54*,0,0,2,-2
NC(=O)C[n+]1cccc(C(=O)Nc2ccccc2)c1,0,5,-1,66*,1,0,-19,-6
CC(=O)Nc1ccc2cnn(C(C)=O)c2c1,/,/,/,/,/,-3,/,/
Cn1c2ccccc2c2ccc3c(c21)C(=O)C=CC3=O,-2,-40,8,70*,8,10,55*,2
COc1cc(/C=N/Nc2ccc(Cl)nn2)cc(OC)c1O,3,-12,3,41,-11,2,/,/
COc1cccc(CNc2ccc3[nH]c(=O)[nH]c3c2)c1OCc1ccc(F)cc1,-2,-7,1,55*,8,1,18,13
O=C(O)c1cc(S(=O)(=O)Nc2ccccc2C(=O)O)ccc1O,8,11,-3,26,-21,0,/,/
CCCCCCN1C[C@@H](O)[C@H](n2cc(COC(=O)c3ccccc3)nn2)C[C@@H]1c1ccc(C)cc1,/,/,/,/,/,-9,/,/
CC/C(=N\N=C1\SC(C)C(=O)N1Cc1ccco1)c1ccccc1 (stereo unspecified),2,-29,6,59*,-7,-11,5,-7
CS(=O)(=O)N1CCN(C(=O)c2cc(-c3cccnc3)nc3ccc(Br)cc23)CC1,2,4,-1,64*,-6,0,-15,-6
Oc1[nH]c2c(Cl)cc(Cl)cc2c1N=NC(=S)NCC1CCCO1 (stereo unspecified),-8,18,-3,104*,24,3,20,1
COc1ccc(/C=C/C(=O)c2ccccc2)cc1COc1ccccc1F,3,-4,1,56*,-18,-16,17,-7
CCN(CC)C(CNC(=O)CSc1nnnn1-c1ccc(C)c(C)c1)c1ccco1 (stereo unspecified),-3,-8,2,42,8,-3,/,/
COc1cc2c(cc1NC(=O)CSc1ccccc1)oc1ccccc12,-1,10,-2,0,3,-18,-8,-4
COc1ccc(NC(=O)CC2C(=O)N(Cc3ccccc3)C(=S)N2CCN2CCOCC2)cc1 (stereo unspecified),1,-5,1,18,-4,2,/,/
Cc1ccc(N2CC(O)CSC2=Nc2ccccc2)cc1 (stereo unspecified),/,/,/,/,/,-3,/,/
C=C1C(=O)C23CCC4C(C)(C(=O)OC)CCCC4(C)C2CCC1(O)C3 (stereo unspecified),2,24,-5,36,-8,8,/,/
CCN(C(=O)CN1C(=O)NC2(CCCC2)C1=O)c1nc2c(C)cccc2s1,/,/,/,/,/,-1,/,/
CC(C)c1ccc(NC(=O)c2ccccc2NC(=O)C2CCCCC2C(=O)O)cc1 (stereo unspecified),4,5,-1,54*,-12,4,-6,-6
c1ccn2cc(-c3ccc4c(c3)OCCO4)nc2c1,4,4,-1,58*,8,0,-5,-4
CC(C)COc1ccc(C(=O)NC(=S)Nc2ccc(CN3CCOCC3)cc2)cc1,3,13,-3,103*,5,0,13,36
